From ChEMBL document CHEMBL1773006, “Enone- and chalcone-chloroquinoline hybrid analogues: in silico guided design, synthesis, antiplasmodial activity, in vitro metabolism, and mechanistic studies” (J Med Chem, 2011) come the findings set out here.

A short description of series [1]: Partition coefficient, log D of the compound at pH 7.4 by HPLC analysis. The format is physicochemical. Particulars: octanol/water.
Series [2] has as its system Plasmodium falciparum. The experiment in a line: Antiplasmodial activity against chloroquine-resistant Plasmodium falciparum W2 by FACS-based assay. The format is functional, organism-based. In short, it runs like this:
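W2 parasites kept in continuous culture in standard medium with 10% human serum, synchronized with 5% D-sorbitol at ring stage when needed. Parasite development read by FACS. Final DMSO at most 0.5%. IC50 in µM is the mean of two independent determinations, each run in duplicate.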

In series [3] the test system is Plasmodium falciparum. As to the kind of experiment: Antiplasmodial activity against chloroquine-resistant Plasmodium falciparum Dd2 by FACS-based assay. The format is functional, organism-based.
For series [4], the system named is Plasmodium falciparum. The experiment in a line: Antiplasmodial activity against chloroquine-sensitive Plasmodium falciparum D10 infected in erythrocytes assessed as inhibition of sorbitol-induced hemolysis after 15 mins. The format is functional.
Series [5] has as its system Plasmodium falciparum. The experiment in a line: Antiplasmodial activity against chloroquine-sensitive Plasmodium falciparum D10 by FACS-based assay. It is filed as functional, organism-based.
Series [6] can be described thus: Inhibition of Plasmodium falciparum falcipain 2 assessed as benzyloxycarbonyl-Phe-Leu-7-amino-4-methylcoumarin substrate hydrolysis after 30 mins by spectrofluorometry analysis.
The nature of series [7]: Solubility of the compound in 0.01 M hydrochloric acid at pH 2. It is filed as physicochemical.
Series [8] in a line: Ratio of compound IC50 to hematin IC50 for inhibition of beta-hematin formation.
Series [9] is described as follows: Partition coefficient, log D of the compound at pH 3 by HPLC analysis. The format is physicochemical. Particulars: octanol/water.
For series [10], the system named is Liver. As to the kind of experiment: (§1) Half life in mouse liver microsomes assessed as compound degradation at 1 uM by LC-MS analysis in presence of NADPH and UDPGA. The format is ADME, Microsome. The following applies: microsomes, 1 µM.
Series [11] is described as follows: Solubility of the compound in phosphate buffer at pH 6.5. It is filed as physicochemical.
Series [12] relates to Liver microsomes. The experiment in a line: (§2) Half life in human liver microsomes assessed as compound degradation at 1 uM by LC-MS analysis in presence of NADPH and UDPGA. It is filed as ADME, Microsome. The following applies: microsomes, 1 µM.
Series [13] is described as follows: as §1. Particulars: liver microsomes. It is filed as ADME, Microsome.
A short description of series [14]: as §2. It is filed as ADME, Microsome. The following applies: liver microsomes.
Series [15] deals with CHO. The experiment in a line: Cytotoxicity against CHO cells at 100 uM. The format is cell-based, Cricetulus griseus. Particulars: chinese hamster.
Setting [16] is: 0.01 M hydrochloric acid, read-out: solubility.
[17] abbreviates: phosphate buffer, read-out: solubility.

≈ marks a conversion by molar mass, not a printed value. Bounds are passed on as bounds.

As to `COc1cc(/C=C/C(C)=O)ccc1OCCNc1ccnc2cc(Cl)ccc12`, the logD in series [1] is 3; in series [9], 1.8. In addition, the IC50 in series [2] was 100 nM; in [3], 1500 nM; in [5] it was 1000 nM; in series [6] it was greater than 50000 nM. Besides, the “inhibition (INH)” value in series [4] turned out to be 12.3%. Also, the solubility in series [7] (setting [16]) came to 50 µg/mL (≈ 126 µM); in [11] (setting [17]), 6.3 µg/mL (≈ 15.9 µM). Also, in [8], the Ratio IC50 came to 0.6. Moreover, the results for the t1/2 in [10] and in [12] were 13.4 min and 10.5 min, respectively.

Take `COc1cc(/C=C/C(C)=O)ccc1OCCN1CCN(c2ccnc3cc(Cl)ccc23)CC1`: the logD was determined as 4.2 in series [1] and 1.2 in [9]. Further, the concentration for half-maximal inhibition (IC50) was 500 nM in series [2], 1000 nM in series [3], 1200 nM in [5] and greater than 50000 nM in [6]. In addition, the results for the solubility in series [7] (buffer) and in [11] (setting [17]) were greater than 100 µg/mL and 1.6 µg/mL (≈ 3.43 µM), respectively. Further, the Ratio IC50 in [8] came out at 0.5. Besides, the half-life at 1 µM came to 5.6 min in series [13] and 9.8 min in series [14].

As to `COc1ccc(C(=O)/C=C/c2ccc(OCCNc3ccnc4cc(Cl)ccc34)c(OC)c2)c(OC)c1`, the logD in series [1] stood at 4.2; in series [9], 2.8. In addition, the IC50 in series [2] turned out to be 400 nM; in series [3], 1100 nM; in [5], 800 nM; in series [6] it was 22900 nM. The solubility in series [7] (buffer) was greater than 100 µg/mL; in series [11] (setting [17]), 3.1 µg/mL (≈ 5.97 µM). Also, the Ratio IC50 in series [8] was determined as 0.3. Moreover, the t1/2 in [10] turned out to be 12.7 min; in [12], 17.5 min.

For `OCCNc1ccnc2cc(Cl)ccc12`, the IC50 was 200 nM in [2], 1000 nM in [3], 2600 nM in series [5] and greater than 50000 nM in [6]. Further, the “inhibition (INH)” value in series [4] amounted to 0.9%. The Ratio IC50 in series [8] came out at 4.9.

Regarding `COc1cc(/C=C/C(C)=O)ccc1O` [DEHYDROZINGERONE], the IC50 in [2] was greater than 10000 nM; in [3], greater than 20000 nM; in [5], greater than 20000 nM. Also, the “inhibition (INH)” value in series [4] turned out to be 21.1%.

Regarding `CC(=O)/C=C/c1ccc(O)c(CN2CCN(c3ccnc4cc(Cl)ccc34)CC2)c1`, the logD is 4.2 in series [1] and 0.8 in series [9]. Besides, the IC50 in series [2] amounted to 700 nM; in series [3], 3100 nM; in [5], 1700 nM; in series [6], 29900 nM. Also, the “inhibition (INH)” value in series [4] was found to be 11.6%. Besides, the solubility in series [7] (buffer) is greater than 100 µg/mL; in series [11] (buffer) it was less than 1.6 µg/mL. In addition, the Ratio IC50 in series [8] came to 0.5. Besides, the values for the t1/2 in series [10] and in series [12] were 15 min and 7.5 min, respectively.

Take `COc1ccc(C(=O)/C=C/c2ccc(OCc3cn(-c4ccnc5cc(Cl)ccc45)nn3)c(OC)c2)c(OC)c1`: the logD in series [1] and in [9] was 4.3 each time. Besides, the “inhibition (INH)” value in [4] turned out to be 15.4%. Moreover, the IC50 in [6] was 10800 nM. The solubility in series [7] (buffer) and in series [11] (buffer) was less than 1.6 µg/mL in each case. Besides, in series [8], the Ratio IC50 was found to be 1.6. For the same molecule, the t1/2 in series [10] is 56.8 min; in [12], 51.1 min.

Regarding `COc1ccc(C(=O)/C=C/c2ccc(O)c(CN3CCN(c4ccnc5cc(Cl)ccc45)CC3)c2)c(OC)c1`, the logD in [1] was determined as 5.3; in [9], 2. The IC50 in series [2] came to 300 nM; in series [3], 500 nM; in series [5] it was 600 nM; in series [6], 10000 nM. For the same molecule, in [15], the Activity entry was “Non-toxic”. Further, the solubility in series [7] (buffer) was greater than 100 µg/mL; in series [11] (buffer) it was less than 1.6 µg/mL. For the same molecule, the Ratio IC50 in series [8] was found to be 0.2. Further, the t1/2 in series [10] amounted to 45.4 min; in [12], 58.6 min.

For `CC(C)C[C@H](NC(=O)[C@H]1O[C@@H]1C(=O)O)C(=O)NCCCCN=C(N)N` [E-64], the IC50 in [6] was found to be 55 nM.

Take `OCCN1CCN(c2ccnc3cc(Cl)ccc23)CC1`: the IC50 is 1000 nM in [2], 3800 nM in series [3], 5200 nM in series [5] and greater than 50000 nM in series [6]. Besides, in series [8], the Ratio IC50 came to 3.9.

Consider `CCN(CC)CCCC(C)Nc1ccnc2cc(Cl)ccc12` (stereo not given) [CHLOROQUINE], for which, in series [12], the t1/2 is greater than 250 min.

Consider `Clc1ccc2c(N3CCNCC3)ccnc2c1`, for which the IC50 in series [2] was 300 nM; in series [3] it was 900 nM; in [5] it was 700 nM; in series [6], greater than 50000 nM. The “inhibition (INH)” value in series [4] is recorded as 5.8%.

In the case of `COc1cc(/C=C/C(C)=O)ccc1OCc1cn(-c2ccnc3cc(Cl)ccc23)nn1`, the logD was found to be 3.6 in [1] and 3.5 in series [9]. In addition, the solubility in [7] (setting [16]) and in series [11] (setting [17]) was 3.1 µg/mL (≈ 7.13 µM) throughout. In addition, the half-life at 1 µM in [13] is 6.2 min; in series [14] it was 7.4 min.

Regarding `COc1ccc(C(=O)/C=C/c2cc(CN3CCN(c4ccnc5cc(Cl)ccc45)CC3)c(O)c(OC)c2)c(OC)c1`, the logD amounted to 5 in series [1] and 2.1 in [9]. The IC50 came to 400 nM in series [2], 500 nM in series [3], 500 nM in series [5] and 9100 nM in [6]. In addition, the “inhibition (INH)” value in series [4] turned out to be 3.9%. The Activity result in [15] is “Non-toxic”. The solubility in series [7] (buffer) is greater than 100 µg/mL; in [11] (buffer), less than 1.6 µg/mL. Moreover, the Ratio IC50 in [8] stood at 0.3. In addition, the t1/2 in series [10] is 11.8 min; in series [12], 37 min.

Regarding `CC(=O)/C=C/c1ccc(O)cc1`, the IC50 in series [6] is greater than 50000 nM. The Ratio IC50 in [8] was greater than 5.

Turning to `COc1ccc(C(=O)/C=C/c2ccc(O)c(OC)c2)c(OC)c1`, the IC50 is greater than 10000 nM in series [2], 7300 nM in [3], 5300 nM in [5] and greater than 50000 nM in series [6]. Moreover, in series [4], the “inhibition (INH)” value is given as 27.9%. In addition, the Ratio IC50 in series [8] was greater than 5.

Consider `COc1ccc(C(=O)/C=C/c2ccc(OCCN3CCN(c4ccnc5cc(Cl)ccc45)CC3)c(OC)c2)c(OC)c1`, for which the logD was 5.3 in series [1] and 2.2 in series [9]. Besides, the IC50 in series [2] was 600 nM; in series [3], 500 nM; in series [5] it was 1200 nM; in [6], 11700 nM. Moreover, the solubility in series [7] (buffer) is greater than 100 µg/mL; in [11] (buffer), less than 1.6 µg/mL. The Ratio IC50 in [8] is 0.2. The half-life at 1 µM in [13] is 9.8 min; in series [14], 11.5 min.

`COc1ccc(C(=O)/C=C/c2ccc(O)cc2)c(OC)c1`: the IC50 in series [6] was greater than 50000 nM. In addition, the Ratio IC50 in series [8] is 1.9.

Regarding `COc1cc(/C=C/C(C)=O)cc(CN2CCN(c3ccnc4cc(Cl)ccc34)CC2)c1O`, the logD in series [1] was determined as 3.9; in series [9], 0.9. Moreover, the IC50 was 500 nM in [2], 1700 nM in series [3], 1000 nM in [5] and greater than 50000 nM in series [6]. Besides, the “inhibition (INH)” value in series [4] was 16.8%. Also, the solubility in series [7] (buffer) was greater than 100 µg/mL; in series [11] (setting [17]) it was 1.6 µg/mL (≈ 3.54 µM). Besides, in series [8], the Ratio IC50 amounted to 0.5. The t1/2 in series [10] turned out to be 14 min.
